Assay results collected from several papers.
Protocols differ between the studies behind these lines.
Target: G protein-coupled receptor kinase 4 (GRK4, Homo sapiens, UniProt P32298)

`CN(C)c1nccc(-c2cnn3ncccc23)n1` has a remaining binding of 100% (binding; 1 µM).
The remaining binding of `Cc1cnc(Nc2ccc(C(=O)N3CCC(N4CCCC4)CC3)cc2)nc1-c1cc2ccccc2s1` is reported as 41% (binding, competition with immobilised ligand; 1 µM).
With `COc1ccnn2ncc(-c3ccnc(N(C)C)n3)c12` the remaining binding was 79% (binding; 1 µM).
The remaining binding of `CNC(=O)[C@@H]1CC[C@@H](n2c(-c3ccc4cnccc4c3)nc3ccc(C(=O)NCc4cccc(C(N)=O)c4)cc32)C1` is reported as 93% (binding, competition with immobilised ligand; 1 µM).
For `N#CC1(c2ccccn2)CCN(Cc2cc(C(=O)N3CCCC3)c(=O)n3ccccc23)CC1`, the remaining binding was 86% (cell-free assay, competition with immobilised ligand; 1 µM).
The remaining binding of `CN(CCCC(F)(F)F)c1nccc(-c2cnn3ncccc23)n1` is reported as 100% (binding; 1 µM).
For `CCN1CCN(Cc2ccc(C(=O)Nc3ccc(C)c(Oc4ccc5c(c4)CC(=O)N5)c3)cc2C(F)(F)F)CC1`, the remaining binding was 100% (binding, competition with immobilised ligand; 1 µM).
`O=C(c1ccc(Nc2ncc(Cl)c(-c3cc4ccccc4s3)n2)cc1)N1CCC(N2CCCC2)CC1` gave a remaining binding of 3.5% (binding, competition with immobilised ligand; 1 µM).
The remaining binding of `C[C@@H]1CCN(c2nccc(-c3cnn4ncccc34)n2)C1` is reported as 56% (binding; 1 µM).
For `O=C(NCCCC1CCCCC1)c1ccc(CNC(=O)c2cnn(-c3ccccc3)c2C(F)(F)F)cc1`, the remaining binding was 100% (cell-free assay, competition with immobilised ligand; 0.1 µM).
The remaining binding of `c1cnn2ncc(-c3ccnc(N4CCC45COC5)n3)c2c1` is reported as 81% (binding; 1 µM).
The remaining binding of `Nc1cnc(N2CCc3cc(S(=O)(=O)Nc4c(F)cc(Cl)cc4F)cc(N4CCCC4=O)c32)nc1` is reported as 100% (cell-free assay, competition with immobilised ligand; 1 µM).
For `O=C(NCCCN1CCOCC1)c1ccc(Nc2nccc(-c3cc4ccccc4s3)n2)cc1`, the remaining binding was 1.4% (binding, competition with immobilised ligand; 1 µM).
For `O=C(NCC1CCOCC1)c1n[nH]cc1NC(=O)c1c(F)cccc1F`, the remaining binding was 100% (binding, competition with immobilised ligand; 1 µM).
For `FC(F)(F)Oc1cccc(-c2cnc3ccc(-c4ccncc4)nn23)c1`, the remaining binding was 43% (cell-free assay, competition with immobilised ligand; 5 µM).
`O=C1CCc2cc(Nc3cc(OC4CCOCC4)c([N+](=O)[O-])cc3Cl)ccc2N1` has a remaining binding of 100% (cell-free assay, competition with immobilised ligand; 1 µM).
For `CN(C)c1ncc(F)c(-c2cnn3ncccc23)n1`, the remaining binding was 100% (binding; 1 µM).
For `Nc1c(C(=O)NCc2ccc(C(=O)NCCCC3CCCCC3)cc2)cnn1-c1ccccc1`, the remaining binding was 100% (cell-free assay, competition with immobilised ligand; 0.1 µM).
`Nc1ncc2c(n1)-c1c([nH]c3ccc(C#CC4CC4)cc13)CCCC2` gave a remaining binding of 91% (binding, competition with immobilised ligand; 1 µM).
With `C=CC(=O)N1CCC(C(=O)NCC(=O)N2CCN(c3nc(-c4cnc(N)nc4C(F)F)nc(N4CCOCC4)n3)CC2)CC1` the remaining binding was 100% (binding, competition with immobilised ligand; 1 µM).
The remaining binding of `CCCOc1ccc([C@@H]2[C@@H](C(=O)O)[C@H](c3ccc4c(c3)OCO4)CN2CC(=O)Nc2c(CC)cccc2CC)cc1` is reported as 100% (cell-free assay, competition with immobilised ligand; 1 µM).
